For assay [1], the species on record is Rattus norvegicus. The assay is described as follows: Selectivity ratio of compound effect for antagonism of alpha1D adrenergic receptor in Wistar rat thoracic aorta to compound effect for antagonism of alpha1A adrenergic receptor in Wistar rat prostatic rat vas deferens. In outline:
(§1)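 Ratio taken as the antilog of the difference between rat tissue pA2 or pKB values for the two subtypes (vas deferens α1A, spleen α1B, aorta α1D organ-bath antagonism).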

In assay [2] the target is T1, Alpha-1A adrenergic receptor (Homo sapiens, UniProt P35348).
T1 sequence (P35348 whole entry): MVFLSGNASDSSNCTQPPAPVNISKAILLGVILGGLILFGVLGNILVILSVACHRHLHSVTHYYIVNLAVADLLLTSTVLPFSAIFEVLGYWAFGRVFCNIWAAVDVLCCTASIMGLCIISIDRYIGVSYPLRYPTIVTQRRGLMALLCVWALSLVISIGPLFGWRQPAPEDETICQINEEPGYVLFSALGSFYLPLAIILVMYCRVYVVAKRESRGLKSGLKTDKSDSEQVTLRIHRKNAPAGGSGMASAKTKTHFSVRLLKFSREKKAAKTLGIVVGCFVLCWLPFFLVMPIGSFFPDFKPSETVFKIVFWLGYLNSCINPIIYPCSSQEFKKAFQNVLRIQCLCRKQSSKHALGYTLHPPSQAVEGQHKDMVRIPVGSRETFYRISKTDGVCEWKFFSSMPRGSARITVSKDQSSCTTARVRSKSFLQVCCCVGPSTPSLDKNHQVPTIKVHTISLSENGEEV
The assay is described as follows: Displacement of [3H]prazosin from human alpha1A adrenergic receptor expressed in CHO cell membranes after 30 mins by rapid filtration method. In outline: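 Membranes (30 μg protein) from CHO cells stably transfected with the human α1a, α1b or α1d receptor. Incubated 30 min at 25 °C in 50 mM Tris-HCl pH 7.4 with 0.1–0.4 nM [3H]prazosin and competitor 1 pM–10 μM. Nonspecific binding defined by 10 μM phentolamine. Stopped by rapid filtration through PEI-treated filters. IC50 converted to Ki by Cheng-Prusoff; pKi from 2–3 experiments in triplicate.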

Assay [3] is filed under the species Homo sapiens. The assay is described as follows: Selectivity ratio of compound effect for displacement of [3H]prazosin from human alpha1B adrenergic receptor expressed in CHO cell membranes to compound effect for displacement of [3H]prazosin from human alpha1A adrenergic receptor expressed in CHO cell membranes. In outline:
(§2)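 Ratio taken as the antilog of the difference between pKi values from [3H]prazosin displacement at human α1 subtypes expressed in CHO membranes.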

The species entered for assay [4] is Rattus norvegicus. The assay is described as follows: Selectivity ratio of compound effect for antagonism of alpha1B adrenergic receptor in Wistar rat spleen to compound effect for antagonism of alpha1A adrenergic receptor in Wistar rat prostatic rat vas deferens. In outline: as §1
Assay [5] deals with T2, Alpha-1D adrenergic receptor (Rattus norvegicus, UniProt P23944).
T2 sequence (P23944 whole entry): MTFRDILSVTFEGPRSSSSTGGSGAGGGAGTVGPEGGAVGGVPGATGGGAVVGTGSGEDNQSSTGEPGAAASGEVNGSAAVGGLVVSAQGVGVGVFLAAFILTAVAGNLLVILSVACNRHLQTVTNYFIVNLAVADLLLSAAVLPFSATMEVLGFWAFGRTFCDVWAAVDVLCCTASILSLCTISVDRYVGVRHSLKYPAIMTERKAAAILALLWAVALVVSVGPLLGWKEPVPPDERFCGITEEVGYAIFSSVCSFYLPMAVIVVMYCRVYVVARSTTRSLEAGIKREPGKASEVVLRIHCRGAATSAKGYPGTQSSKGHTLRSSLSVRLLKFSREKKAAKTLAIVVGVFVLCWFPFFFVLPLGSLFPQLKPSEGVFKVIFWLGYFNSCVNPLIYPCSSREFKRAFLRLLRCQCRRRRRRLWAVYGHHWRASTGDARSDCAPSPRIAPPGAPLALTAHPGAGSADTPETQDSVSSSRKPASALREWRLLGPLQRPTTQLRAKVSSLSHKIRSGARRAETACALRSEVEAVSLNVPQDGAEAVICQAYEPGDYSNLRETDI
The assay is described as follows: Antagonist activity at alpha1D adrenergic receptor in Wistar rat thoracic aorta assessed as inhibition of noradrenaline-induced contraction measured after 30 mins in presence of cocaine hydrochloride and beta-adrenoceptor blocker propranolol hydrochloride. The settings on record: read-out: pA2 (converted). Type of assay: functional. In outline:
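Helical thoracic aorta strips, endothelium removed (checked by loss of acetylcholine relaxation), in Krebs at 1 g, equilibrated ≥2 h. Isometric cumulative noradrenaline curves at 1 h intervals; the second served as control, the third followed 30 min antagonist.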

For assay [6], the species on record is Homo sapiens. The assay is described as follows: Selectivity ratio of compound effect for displacement of [3H]prazosin from human alpha1D adrenergic receptor expressed in CHO cell membranes to compound effect for displacement of [3H]prazosin from human alpha1A adrenergic receptor expressed in CHO cell membranes. In outline: as §2
Assay [7] deals with T3, Alpha-1B adrenergic receptor (Rattus norvegicus) (UniProt P15823).
T3 sequence (whole entry): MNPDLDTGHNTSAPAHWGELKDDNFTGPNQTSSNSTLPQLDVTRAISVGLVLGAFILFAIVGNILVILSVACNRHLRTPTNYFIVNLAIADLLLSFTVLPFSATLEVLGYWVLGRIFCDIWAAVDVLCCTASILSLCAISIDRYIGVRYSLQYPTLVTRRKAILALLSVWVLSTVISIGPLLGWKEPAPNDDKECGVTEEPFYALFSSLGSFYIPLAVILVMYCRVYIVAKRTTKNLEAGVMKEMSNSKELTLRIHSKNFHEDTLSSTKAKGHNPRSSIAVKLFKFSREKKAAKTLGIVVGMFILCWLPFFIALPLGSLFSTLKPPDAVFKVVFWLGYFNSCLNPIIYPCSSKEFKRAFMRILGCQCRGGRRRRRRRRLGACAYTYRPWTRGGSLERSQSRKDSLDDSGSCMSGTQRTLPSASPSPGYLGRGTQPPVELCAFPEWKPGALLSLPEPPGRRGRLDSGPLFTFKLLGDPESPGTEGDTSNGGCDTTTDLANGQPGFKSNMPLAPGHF
The assay is described as follows: Antagonist activity at alpha1B adrenergic receptor in Wistar rat spleen assessed as inhibition of phenylephrine-induced contraction incubated for 30 mins in presence of beta-adrenoceptor blocker propranolol hydrochloride. Type of assay: functional. In outline: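 Spleen bisected longitudinally into strips in Krebs with propranolol 4 μM, held at 1 g and equilibrated 2 h. Two isometric cumulative phenylephrine curves, each followed by 30 min washing. Third curve after 30 min vehicle or antagonist. Potency as pA2 (Schild) or pKB at one concentration (van Rossum). Responses as % of control maximum; n ≥ 4.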

For the compound `COc1cc2nc(N3CCN(C(C)=O)[C@@H]4CCCC[C@@H]43)nc(N)c2cc1OC`, the Selectivity ratio in the assay listed under Rattus norvegicus [1] stood at 20; in the assay listed under Homo sapiens [3] it was 12; in the assay filed under Rattus norvegicus [4] it was 72; in the assay filed under Homo sapiens [6], 60. In assay [2], this compound showed a Ki of 0.00912 µM. Moreover, in assay [5], the Kb is 0.00219 µM.
For `COc1cc2nc(N3CCN(C(=O)COc4c(OC)cccc4C(C)C)[C@H]4CCCC[C@H]43)nc(N)c2cc1OC`, the Selectivity ratio in the assay filed under Rattus norvegicus [1] came to 3; in the assay filed under Homo sapiens [3], 6; in the assay listed under Rattus norvegicus [4] it was 0.8; in the assay filed under Homo sapiens [6] it was 2. For the same compound, the Ki in assay [2] is 0.000871 µM. The Kb in assay [5] is 0.0589 µM.
Take `COc1cc2nc(N3CCN(C(=O)OCc4ccccc4)[C@@H]4CCCC[C@@H]43)nc(N)c2cc1OC`: the Selectivity ratio in the assay listed under Rattus norvegicus [1] turned out to be 31; in the assay listed under Homo sapiens [3], 3; in the assay listed under Rattus norvegicus [4] it was 9; in the assay filed under Homo sapiens [6], 13. In assay [2], the Ki is 0.000501 µM. Also, the Kb in assay [5] is 0.000525 µM.
Take `CCCCCC(=O)N1CCN(c2nc(N)c3cc(OC)c(OC)cc3n2)[C@@H]2CCCC[C@@H]21`: the Selectivity ratio in the assay listed under Rattus norvegicus [1] was 0.6; in the assay listed under Homo sapiens [3] it was 6; in the assay filed under Rattus norvegicus [4], 9; in the assay listed under Homo sapiens [6], 2. Moreover, the affinity in assay [2], expressed as Ki, was 0.00575 µM. The pKb in assay [7] amounted to 7.99. In addition, the Kb in assay [5] is 0.155 µM.
As to `COc1cc2nc(N3CCN(C(=O)OCc4ccccc4)[C@H]4CCCC[C@H]43)nc(N)c2cc1OC`, the Selectivity ratio amounted to 3 in the assay filed under Rattus norvegicus [1], 14 in the assay filed under Homo sapiens [3], 457 in the assay filed under Rattus norvegicus [4] and 1 in the assay filed under Homo sapiens [6]. The Ki in assay [2] was 0.0055 µM. The pKb in assay [7] was 8.77. Besides, the Kb in assay [5] was 0.24 µM.
For `CCCN(CCC)c1nc(N2CCN(C(=O)c3ccco3)[C@@H]3CCCC[C@@H]32)nc2cc(OC)c(OC)cc12`, the Selectivity ratio was 1 in the assay listed under Rattus norvegicus [1], 15 in the assay filed under Homo sapiens [3], 1 in the assay listed under Rattus norvegicus [4] and 29 in the assay listed under Homo sapiens [6]. For the same compound, the affinity in assay [2] corresponds to a Ki of 0.00186 µM. Moreover, the pKb in assay [7] is 7.17. For the same compound, the Kb in assay [5] was 0.0589 µM.
Regarding `CCCN(CCC)c1nc(N2CCN(C(=O)c3ccco3)[C@H]3CCCC[C@H]32)nc2cc(OC)c(OC)cc12`, the Selectivity ratio was 2 in the assay listed under Rattus norvegicus [1], 74 in the assay filed under Homo sapiens [3], 93 in the assay listed under Rattus norvegicus [4] and 4 in the assay listed under Homo sapiens [6]. This compound also had a Ki in assay [2] of 0.0224 µM. Besides, the pKb in assay [7] was determined as 7.86.
Turning to `COc1cc2nc(N3CCN(C(=O)C4COc5ccccc5O4)[C@H]4CCCC[C@H]43)nc(N)c2cc1OC` (single isomer, unassigned; (-)) [CYCLODOXAZOSIN], the values for the Selectivity ratio in the assay filed under Rattus norvegicus [1] and in the assay listed under Rattus norvegicus [4] were 3 and 81, respectively. Also, the pKb in assay [7] is 8.61.
Take `COc1cc2nc(N3CCN(C(=O)Cc4ccc5ccccc5c4)[C@H]4CCCC[C@H]43)nc(N)c2cc1OC`: the Selectivity ratio in the assay filed under Rattus norvegicus [1] was 2; in the assay listed under Homo sapiens [3] it was 14; in the assay filed under Rattus norvegicus [4], 30; in the assay filed under Homo sapiens [6], 8. The same compound had a Ki in assay [2] of 0.017 µM. Also, in assay [7], the pKb is 8.05. The Kb in assay [5] is 0.135 µM.
Consider `COc1cc2nc(N3CCN(C(=O)C(C)(C)C)[C@H]4CCCC[C@H]43)nc(N)c2cc1OC`, for which the Selectivity ratio in the assay filed under Rattus norvegicus [1] was 0.5; in the assay listed under Homo sapiens [3], 9; in the assay filed under Rattus norvegicus [4], 12; in the assay listed under Homo sapiens [6], 1. In assay [2], this compound gave a Ki of 0.00661 µM. The pKb in assay [7] amounted to 8.26. In assay [5], the Kb is 0.141 µM.
On to `COc1cc2nc(N3CCN(C(C)=O)[C@H]4CCCC[C@H]43)nc(N)c2cc1OC`, for which the Selectivity ratio was found to be 2 in the assay listed under Rattus norvegicus [1], 25 in the assay listed under Homo sapiens [3], 1000 in the assay listed under Rattus norvegicus [4] and 2 in the assay listed under Homo sapiens [6]. In addition, the Ki in assay [2] was 0.224 µM. Also, the Kb in assay [5] was 1.7 µM.

(Values after ChEMBL document CHEMBL4118202, “Chiral analogues of (+)-cyclazosin as potent α1B-adrenoceptor selective antagonist” (Bioorg Med Chem, 2018).)
